Rows were chosen to be rich in hits. Some 2.7% of all compounds tested hit in one or more screens of this group.
PAFAH1B3 inh: blocks human PAF acetylhydrolase 1B catalytic subunit 3; recombinant PAFAH1B3, FP-rhodamine probe, fluorescence polarization; Q15102; inhibition, % at 3.39 µM; AID 492972; hit rate 0.28% among 340,000;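 active = inhibition above the screen-wide average of all tested compounds plus 3 SD, cut at about 25% in these data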;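 also: 0% = enzyme with DMSO only and 100% = wells lacking PAFAH1B3 protein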
ARFGAP1 inh: inhibitors of rat ARFGAP1; inhibition, % at 16.5 µM; Q62848; AID 651572; Arfgap1-stimulated ARF1 GTP hydrolysis, GDP FP detection; hit rate 0.26% among 360,000;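 active = inhibition above a per-plate limit, mean inhibition of low control wells plus 3 SD, cut at about 25% in these data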;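 also: 0% = DMSO wells with enzyme and 100% = wells lacking Arfgap1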
Target sequence (Q62848 1-136 limits assumed): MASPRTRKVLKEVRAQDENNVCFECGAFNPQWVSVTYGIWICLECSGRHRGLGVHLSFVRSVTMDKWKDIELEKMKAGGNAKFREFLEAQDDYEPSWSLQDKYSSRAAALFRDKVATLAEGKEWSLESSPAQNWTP
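System: truncated rat Arfgap1 GAP domain / Benchmarks: high control wells lacking Arfgap1, low control full reaction with DMSO / Times: compound-enzyme preincubation 20 min, reaction 120 min, detection 60 min, 25 °C / Repeats: one replicate per compound / Also added: human ARF1(Δ1-17)-GTP substrate / Measured by: Tracer-displacement fluorescence polarization with EDTA stop, 620/688 nm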
pPAFAH inh: inhibitors of human plasma PAF acetylhydrolase (pPAFAH); Q13093; recombinant pPAFAH, FP-rhodamine probe fluorescence polarization; inhibition, % at 3.39 µM; hit rate 1.5% among 330,000;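 active = inhibition above the mean inhibition across the screen plus 3 SD, cut at about 25% in these data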;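 also: inhibitors block binding of the rhodamine activity-based probe so polarization drops; 0% = enzyme with DMSO and 100% = wells lacking pPAFAH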
Target sequence (Q13093 whole entry, looked up): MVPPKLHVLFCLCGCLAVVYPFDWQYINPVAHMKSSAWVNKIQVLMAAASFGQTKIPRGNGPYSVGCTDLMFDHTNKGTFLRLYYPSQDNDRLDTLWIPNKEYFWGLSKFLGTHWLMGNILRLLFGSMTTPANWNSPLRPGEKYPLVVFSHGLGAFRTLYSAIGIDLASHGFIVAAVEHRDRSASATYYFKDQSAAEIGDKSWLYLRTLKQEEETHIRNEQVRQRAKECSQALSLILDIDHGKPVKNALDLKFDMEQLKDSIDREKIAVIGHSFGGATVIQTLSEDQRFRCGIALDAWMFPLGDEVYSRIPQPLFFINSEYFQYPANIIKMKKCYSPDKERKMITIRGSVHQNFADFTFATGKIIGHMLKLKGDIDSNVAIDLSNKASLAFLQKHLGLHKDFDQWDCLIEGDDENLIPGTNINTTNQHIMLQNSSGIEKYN
ASAP1 GAP inh: ASAP1 ArfGAP inhibition. Q9ULH1. ASAP1-stimulated ARF1 GTP hydrolysis, GDP FP detection. inhibition, % at 16.5 µM. hit rate 0.19% among 360,000. AID 624377; in the data active = inhibition above about 25%;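 also: 0% = vehicle with enzyme and substrate and 100% = no enzyme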
PAFAH2 FP inh: inhibitors of human PAFAH2 | AID 492956 | recombinant PAFAH2, FP-rhodamine activity probe, fluorescence polarization | hit rate 0.99% among 340,000 | inhibition, % at 3.39 µM;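 active = inhibition above the mean over all tested compounds plus 3 SD, cut at about 30% in these data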;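 also: inhibitors block probe labeling of enzyme so polarization drops; 0% = enzyme with DMSO and 100% = wells lacking PAFAH2 protein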
PAFAH1B2 FP inh: PAFAH1B2 (human) inhibition; P68402; recombinant PAFAH1B2, FP-rhodamine activity probe, fluorescence polarization; inhibition, % at 3.39 µM; hit rate 1.2% among 340,000;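 active = inhibition above the mean of all tested compounds plus 3 SD, cut at about 24% in these data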;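 also: 0% = enzyme with DMSO and 100% = wells lacking PAFAH1B2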
* = called active by the depositor; . = no result given.

SMILES	PAFAH1B3 inh	ARFGAP1 inh	pPAFAH inh	ASAP1 GAP inh	PAFAH2 FP inh	PAFAH1B2 FP inh
O=C(Nc1ccc(NC(=O)c2ccccc2)c2ccccc12)c1ccccc1	.	4	.	-1	.	.
COc1ccc(/C(N)=N/OC(=O)Cc2cccs2)cc1OC	9	-4	14	-7	-1	-3
COc1ccc2nc(C)cc(SCC(=O)N/N=C/c3cccc4ccccc34)c2c1	-20	-4	-2	8	-8	-1
CCNC(=O)N(C)[C@H]1C[C@@H](c2ccccc2)N(C(C)=O)C[C@H]1CO	.	5	.	-3	.	.
CCOc1ccc(NS(=O)(=O)c2ccc(C(=O)NCCCN3CCOCC3)cc2)cc1	12	5	31*	0	-4	3
COc1cccc(NC(=O)COC(=O)CC2CC3CCC2C3)c1 (stereo not drawn)	1	-15	34*	7	78*	8
O=C(COC(=O)Cc1ccsc1)NNC(=O)c1ccccc1	3	-4	26*	-6	-3	3
CCNc1nc(NC(C)(C)C)nc(SC(C(C)=O)C(C)=O)n1	1	-6	-1	6	-12	25*
O=C(NNS(=O)(=O)c1ccc(Br)cc1)C1CCCCC1	6	1	1	-9	7	28*
COc1ccc(CCNc2ncnc3c2[nH]c2cc(OC)c(OC)cc23)cc1OC	15	22	28*	14	12	12
O=C(COC(=O)C12CC3CC(CC(Br)(C3)C1)C2)Nc1c(F)cccc1F	14	-7	-5	-12	11	35*
C[C@H](CO)N1C[C@H](C)[C@@H](CN(C)S(C)(=O)=O)Oc2ccc(NC(=O)NC3CCCCC3)cc2C1=O	8	15	12	7	3	11
O=C(COC(=O)c1cccc(Cl)c1Cl)NCc1cccs1	8	-1	33*	-16	33*	3
COc1ccc(CCN2C(=O)CSC2c2ccc(F)cc2)cc1 (stereo not drawn)	1	7	-2	-4	-6	26*
COc1cc(NC(=O)CCC(=O)N2CCN(S(=O)(=O)c3ccc(C)cc3)CC2)cc(OC)c1	-1	-1	.	3	-5	1
CCC(=O)NC(c1ccc(C)cc1)c1cc(Cl)c2cccnc2c1O (stereo not drawn)	16	.	20	.	5	3
CC(C)[C@@]1(c2ccc(Cl)cc2)ON(c2ccccc2C(F)(F)F)C1=O	.	.	3	.	.	.
Cc1ccc(S(=O)(=O)NC(=O)Nc2ccc(N(C)C)cc2)cc1	7	-110	25*	-84	0	6
O=C1c2cccc3c(O)ccc(c23)C(=O)N1c1ccc(Cl)cc1	27*	-4	28*	6	42*	17
O=C(NCC1COc2ccccc2O1)C1CCN(S(=O)(=O)c2ccc(Cl)cc2)CC1 (stereo not drawn)	2	8	4	-12	-4	29*
Cc1ccc(S(=O)(=O)Nc2ccc(NC(=O)c3ccc(F)cc3)cc2)cc1	6	7	30*	2	1	4
Cc1ccc(-c2csc(N3N=C(c4ccccc4)/C(=C\c4ccc(N(C)C)cc4)C3=O)n2)cc1	.	.	28*	.	.	.
CC(O)(CS(=O)(=O)Cc1cccc(C(F)(F)F)c1)C(=O)Nc1cccc(C(F)(F)F)c1 (stereo not drawn)	-3	2	2	-8	-7	38*
COC(=O)Cc1ccc(NC(=S)NCc2ccccc2Cl)cc1	14	9	28*	10	0	5
O=c1oc(Cl)c(Cl)c2ccccc12	16	5	2	-1	35*	0
SMILES	PAFAH1B3 inh	ARFGAP1 inh	pPAFAH inh	ASAP1 GAP inh	PAFAH2 FP inh	PAFAH1B2 FP inh
COc1ccc(C)cc1NC(=O)CN1CCN(S(=O)(=O)c2ccc(Br)cc2)CC1	-3	-2	-4	3	2	28*
CCC(=NCc1ccccc1)C1=C(O)C(C(=O)OC)C(C)(C)CC1=O (stereo not drawn)	16	-1	3	2	-7	1
COc1ccc(-c2ccc3c(n2)CCCN3S(=O)(=O)c2ccc(C#N)cc2)cc1	.	-10	.	7	.	.
CCOC(=O)c1c2c(n(Cc3ccccc3)c1C)C(=O)C(=O)c1ccccc1-2	79*	5	.	18	52*	30*
COc1ccc(NC(=O)N(C)C[C@H]2Oc3c(NC(=O)Nc4ccc(C(F)(F)F)cc4)cccc3C(=O)N([C@H](C)CO)C[C@@H]2C)cc1	7	2	1	7	-3	36*
CC(C)(C)S(=O)(=O)N1Cc2cc(CO)ccc2[C@@H]1CCO	.	-3	.	1	.	.
CCOC(=O)C1=CCN(S(=O)(=O)c2ccc([N+](=O)[O-])cc2)C1c1ccc(C)cc1 (stereo not drawn)	.	-1	.	-5	.	.
CN1CCN(C(=O)CCCN2C(=O)/C(=C/c3ccccc3)SC2=S)CC1	2	9	-6	-14	2	-2
Cc1ccc(C(=O)N2CCCC(CCC(=O)N3CCN(c4ccccn4)CC3)C2)s1 (stereo not drawn)	3	10	30*	0	7	1
Cc1cccc(N=Cc2cc3c(cc2[N+](=O)[O-])OCO3)c1	14	2	28*	8	5	4
Brc1ccc(CSc2nnc3ccccn23)cc1	2	6	0	11	2	30*
O=C(COC(=O)c1ccc([N+](=O)[O-])s1)NCc1ccccc1	16	10	23	-2	11	11
COc1cc(C=O)ccc1OCCOCCOc1ccc(Cl)cc1	2	1	2	6	2	2
COc1cc(/C=C2\SC(=O)N(c3cccc(Cl)c3)C2=O)cc([N+](=O)[O-])c1O	15	-19	.	-9	52*	3
Cc1cccc(CCNC(=O)CNS(=O)(=O)c2ccc3nc(C)sc3c2)c1	2	-2	3	-6	0	5
CCOC(=O)C1=CCN(S(=O)(=O)c2ccccc2)C1c1ccc(Cl)cc1 (stereo not drawn)	.	0	.	10	.	.
O=C1CSC(c2ccccc2)N1CCc1ccccc1 (stereo not drawn)	-4	9	1	-10	-9	9
N/C(=N\OC(=O)c1ccc(Cl)cc1Cl)c1ccc(Cl)cc1	7	0	-4	4	-22	37*
COc1cccc([C@@H]2CC=C(C(=O)O)[C@H](c3ccc(C)cc3)N2S(=O)(=O)c2ccc(C)cc2)c1	4	-3	3	-15	-9	27*
CCN(C(=O)COC(=O)c1ccc(Cl)cc1N)C1CCCCC1	7	14	4	-3	1	4
Cc1ccccc1Cc1c(C)nc2c(C(=O)NCc3ccco3)cnn2c1C	-7	.	27*	.	-2	-2
O=C(O)CCc1ccc(-c2cccs2)n1CCc1ccccc1	-11	-9	34*	1	-1	7
N#Cc1c(N)sc(=S)c2c1CCCCC2	23	-10	29*	-8	45*	17
O=C(NCCC(=O)N(Cc1ccco1)Cc1cccs1)c1ccc([N+](=O)[O-])cc1	0	7	.	-3	2	-2
CC(=O)C1=C(O)C(=O)N(Cc2ccccc2)C1c1ccc(Cl)cc1 (stereo not drawn)	3	0	-3	10	7	29*
